Data reported in PubChem BioAssay AID602231 (The Scripps Research Institute Molecular Screening Center, 2012).
Active and inactive are the calls of the source.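 The calls were made as follows: active = calcium level giving half maximal force raised by at least 10% versus DMSO, meaning delta pCa50 at or below about -0.041; inactive = the rest.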

Assay: pCa50 shift in permeabilized muscle fibers – porcine papillary fibers, force transducer, mechanism study for cardiac RTF sensitizer project (AID 602231)
Conditions: Permeabilized pig cardiac fiber, Ca2+-tension pCa50 shift, at 10 µM; delta pCa50: stronger effect = higher value; maximal force change: measured here: effect on maximal fiber tension
Method in brief: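 System: Skinned porcine cardiac papillary muscle fibers; Dosing: single 10 µM compound dose in 0.1% DMSO; Detection: fiber tension measured by force transducer; Read-out basis: pCa50 shift versus DMSO; Also added: free Ca2+ series, pCa 8.0–4.5; Benchmarks: same fiber in 0.1% DMSO alone as reference; Medium: pH 7.0 buffer with Mg-ATP and EGTA.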

## Cc1ccc(/C=C2\Oc3c(ccc(O)c3CN3CCN(CCO)CC3)C2=O)cc1
  delta pCa50: -0.027 (inactive)
  maximal force change: -0.5%

## CCOC(=O)c1sc(N)c(C#N)c1COC(=O)CNC(=O)c1cc(OC)c(OC)c(OC)c1
  delta pCa50: -0.039 (inactive)
  maximal force change: 3.3%

## Cc1cccn2c(=O)c(/C=C3\SC(=S)N(CC(C)C)C3=O)c(NCCCOC(C)C)nc12
  delta pCa50: -0.003 (inactive)
  maximal force change: -9.9%

## CCOC(=O)c1cc2n(c1N)-c1ccccc1C2=O
  delta pCa50: 0.01 (inactive)
  maximal force change: 2.13%
